The values below come from ChEMBL document CHEMBL1157649, “Cytotoxic 2-benzylidene-6-(nitrobenzylidene)cyclohexanones which display substantially greater toxicity for neoplasms than non-malignant cells” (Bioorg Med Chem, 2010).

Active and inactive are the calls of the source. The rule behind the calls is not given here.

For data set [1], the species on record is Mus musculus. Put plainly: Toxicity in mouse. The format is organism-based. The conditions noted are these: in vivo. In a few lines: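 Neurotoxicity was recorded as the number of affected mice per number treated at each dose. Testing was run under National Institute of Neurological Disorders and Stroke screening protocols.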
Data set [2] in a line: Cytotoxicity against human HGF cells after 24 hrs. The format is cell-based. The conditions noted are these: for CC50: hgf, 24 h; for CC50 at 24 h: HGF cells. In short, it runs like this:
(§1)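 Cells (HGF gingival fibroblasts, HPC pulp cells, HPLF periodontal ligament fibroblasts, HSC-2 and HSC-4 squamous carcinoma, HL-60 promyelocytic leukemia) were exposed to graded concentrations for 24 h, up to a maximum of 400 μM. CC50 is the concentration reducing viable cell number by 50%, taken from dose–response curves. Values are from duplicate determinations differing by less than 5%.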

Data set [3] can be described thus: Cytotoxicity against human HPC cells after 24 hrs. Format: cell-based. The conditions noted are these: for CC50: hpc, 24 h; for CC50 at 24 h: HPC cells. In a few lines:
as §1

The nature of data set [4]: Cytotoxicity against human HPLF cells after 24 hrs. The format is cell-based. The conditions noted are these: for CC50: hplf, 24 h; for CC50 at 24 h: HPLF cells. In short, it runs like this:
as §1

The test system of data set [5] is HSC-2. The experiment in a line: Cytotoxicity against human HSC2 cells after 24 hrs. Format: functional. The conditions noted are these: HSC-2, 24 h. In short, it runs like this:
as §1

The test system of data set [6] is HSC-2. The experiment in a line: Selectivity index, ratio of CC50 for human normal cells to CC50 for human HSC2 cells. The format is functional. In short, it runs like this: (§2)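 The index is the average CC50 toward the three normal cell types (HGF, HPC, HPLF) divided by the CC50 toward the indicated malignant line.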
The subject of data set [7] is HSC-4. The experiment in a line: Cytotoxicity against human HSC4 cells after 24 hrs. Format: functional. The conditions noted are these: HSC-4, 24 h. In short, it runs like this: as §1
Data set [8] concerns HSC-4. The experiment in a line: Selectivity index, ratio of CC50 for human normal cells to CC50 for human HSC4 cells. The format is functional. In a few lines: as §2
Data set [9] has as its system HL-60. The experiment in a line: Cytotoxicity against human HL60 cells after 24 hrs. Format: functional. The conditions noted are these: HL-60, 24 h. In a few lines: as §1
In data set [10] the test system is HL-60. The experiment in a line: Selectivity index, ratio of CC50 for human normal cells to CC50 for human HL60 cells. The format is functional. In short, it runs like this:
as §2

The nature of data set [11]: Partition coefficient, log P of the compound. The conditions noted are these: octanol/water. The format is physicochemical.
Data set [12] has as its system Mus musculus. Put plainly: Toxicity in mouse assessed as induction of mortality at 30 to 300 mg/kg, ip. The conditions noted are these: in vivo. Set-up: dose 30-300 mg/kg, route intraperitoneal. Format: organism-based.
The test system of data set [13] is Mus musculus. Put plainly: Neurotoxicity in mouse assessed at 30 to 300 mg/kg, ip after 0.5 hrs. The format is toxicity, organism-based. Also on record: dose 30-300 mg/kg, route intraperitoneal. The conditions noted are these: in vivo. In a few lines: (§3)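 Mice received 30, 100 or 300 mg/kg intraperitoneally and were examined at 0.5 and 4 h for mortality and neurological deficit, following NINDS screening protocols. Results were recorded as the number of mice showing a deficit over the number treated per dose.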

Data set [14] deals with Mus musculus. The experiment in a line: Neurotoxicity in mouse assessed at 30 to 300 mg/kg, ip after 4 hrs. The format is toxicity, organism-based. Also on record: dose 30-300 mg/kg, route intraperitoneal. The conditions noted are these: in vivo. In short, it runs like this: as §3
Data set [15] has as its system HL-60. The experiment in a line: Induction of internucleosomal DNA fragmentation in human HL60 cells after 6 hrs. The format is functional, cell-based. In short, it runs like this:
(§4)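 HL-60 and HSC-2 cells were incubated with compound for 6 h. Internucleosomal DNA fragmentation was then examined against a DNA molecular-weight marker.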

Data set [16] relates to HSC-2. Put plainly: Induction of internucleosomal DNA fragmentation in human HSC2 cells after 6 hrs. The format is functional, cell-based. In short, it runs like this: as §4
For data set [17], the system named is HL-60. The experiment in a line: Induction of apoptosis in human HL60 cells assessed as caspase-3 activation. Format: functional, cell-based. In short, it runs like this: (§5)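 HL-60 and HSC-2 cells were incubated with compound for 5 h, then caspase-3 activation was measured. The positive control was UV irradiation (6 J/m²/min for 1 min) followed by 3 h incubation. Bars show mean ± SD, n = 3.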

The subject of data set [18] is HSC-2. Put plainly: Induction of apoptosis in human HSC2 cells assessed as caspase-3 activation. The format is functional, cell-based. In short, it runs like this: as §5

The compound `N[C@@H](Cc1ccc(N(CCCl)CCCl)cc1)C(=O)O` came in with an Activity in the data set filed under Mus musculus [1] of 4 mg/kg.
For the compound `COc1cc(/C=C2\CCC/C(=C\c3ccccc3[N+](=O)[O-])C2=O)cc(OC)c1OC`, the CC50 was 44 µM in data set [2]; 35 µM in data set [3]; 79 µM in data set [4]; 5.9 µM with HSC-2 [5]; 6.5 µM with HSC-4 [7]; 3 µM in the data set with HL-60 [9]. For the same compound, the figures for the “Selectivity Index” value with HSC-2 [6], in the data set on HSC-4 [8] and in the data set with HL-60 [10] were 9, 8.2 and 18, respectively. The same compound displayed a logP in data set [11] of 4.33. The Activity result in the data set with Mus musculus [12], with Mus musculus [13] and with Mus musculus [14] was “Non-toxic” throughout.
For the compound `O=C1/C(=C/c2ccc(Cl)cc2)CCC/C1=C\c1ccc([N+](=O)[O-])cc1`, the CC50 at 24 h in [2] turned out to be 191 µM; in data set [3], 345 µM; in [4], 332 µM. The CC50 in the data set with HSC-2 [5] came out at 1.5 µM; with HSC-4 [7] it was 2.7 µM; in the data set with HL-60 [9], 4.1 µM. In addition, the “Selectivity Index” value was found to be 193 in the data set on HSC-2 [6], 107 with HSC-4 [8] and 71 in the data set on HL-60 [10]. This compound registered a logP in data set [11] of 5.6. In addition, the Activity result with Mus musculus [12], in the data set on Mus musculus [13] and in the data set with Mus musculus [14] was “Non-toxic” each time.
As for `O=C1/C(=C/c2ccccc2)CCC/C1=C\c1ccc([N+](=O)[O-])cc1`, the CC50 in [2] is 371 µM; in data set [3] it was 123 µM; in [4], 282 µM; in the data set with HSC-2 [5], 4.9 µM; in the data set on HSC-4 [7], 9.2 µM; in the data set with HL-60 [9], 20 µM. Further, the “Selectivity Index” value in the data set on HSC-2 [6] was found to be 53; with HSC-4 [8] it was 28; in the data set on HL-60 [10], 13. Besides, the logP in data set [11] came out at 4.93. Also, the Activity result in the data set with Mus musculus [12], in the data set on Mus musculus [13] and in the data set on Mus musculus [14] was “Non-toxic” throughout.
`O=C1/C(=C/c2ccc(Cl)cc2)CCC/C1=C\c1ccccc1[N+](=O)[O-]`: the CC50 is above 400 µM in data set [2]; 400 µM in data set [3]; above 400 µM in [4]; 3.7 µM in the data set on HSC-2 [5]; 6.1 µM in the data set on HSC-4 [7]; 7.6 µM with HL-60 [9]. Moreover, the “Selectivity Index” value in the data set on HSC-2 [6] is listed as above 108; in the data set with HSC-4 [8] it was above 66; in the data set with HL-60 [10], above 53. In data set [11], this compound gave a logP of 5.38. The outcome in the data set on HL-60 [15] and with HL-60 [17] was Active. Further, the outcome with HSC-2 [16] and with HSC-2 [18] was inactive. In addition, in the data set on Mus musculus [12], the Activity entry is listed as “Non-toxic”.
In the case of `Cc1ccc(/C=C2\CCC/C(=C\c3cccc([N+](=O)[O-])c3)C2=O)cc1`, the CC50 in data set [2] is above 400 µM; in [3], 192 µM; in [4] it was above 400 µM; with HSC-2 [5], 17 µM; in the data set with HSC-4 [7], 45 µM; with HL-60 [9] it was 38 µM. In addition, the “Selectivity Index” value in the data set on HSC-2 [6] is above 20; in the data set with HSC-4 [8], above 7.4; in the data set on HL-60 [10] it was above 8.7. Besides, the logP in data set [11] is 5.35. The Activity entry with Mus musculus [12], in the data set on Mus musculus [13] and with Mus musculus [14] was “Non-toxic” throughout.
For the compound `COc1ccc(/C=C2\CCC/C(=C\c3ccc([N+](=O)[O-])cc3)C2=O)cc1`, the CC50 at 24 h in data set [2], in data set [3] and in data set [4] was above 400 µM each time. Besides, the CC50 in the data set with HSC-2 [5], with HSC-4 [7] and in the data set with HL-60 [9] was above 400 µM each time. Further, the “Selectivity Index” value in the data set with HSC-2 [6], in the data set on HSC-4 [8] and in the data set on HL-60 [10] was 1 throughout. The same compound displayed a logP in [11] of 4.98. The Activity result with Mus musculus [12], in the data set on Mus musculus [13] and in the data set on Mus musculus [14] was “Non-toxic” in each case.
For `COc1cc(/C=C2\CCC/C(=C\c3cccc([N+](=O)[O-])c3)C2=O)cc(OC)c1OC`, the CC50 in data set [2] was 336 µM; in [3], above 400 µM; in data set [4], above 400 µM; in the data set on HSC-2 [5], 73 µM; in the data set on HSC-4 [7] it was 92 µM; in the data set with HL-60 [9], 59 µM. The entries for the “Selectivity Index” value in the data set with HSC-2 [6], with HSC-4 [8] and with HL-60 [10] were above 5.2, above 4.1 and above 6.4, respectively. The compound also yielded a logP in [11] of 4.53. In addition, the Activity entry in the data set with Mus musculus [12], in the data set on Mus musculus [13] and in the data set on Mus musculus [14] was “Non-toxic” each time.
Regarding `O=C1/C(=C/c2ccccc2)CCC/C1=C\c1ccccc1[N+](=O)[O-]`, the CC50 was 93 µM in [2]; 16 µM in [3]; 26 µM in [4]; 3.8 µM with HSC-2 [5]; 3.2 µM in the data set with HSC-4 [7]; 3.7 µM with HL-60 [9]. Also, the “Selectivity Index” value turned out to be 12 in the data set on HSC-2 [6], 14 with HSC-4 [8] and 12 in the data set on HL-60 [10]. In data set [11], the logP was 4.7. Also, the Activity entry in the data set on Mus musculus [12], in the data set on Mus musculus [13] and in the data set on Mus musculus [14] was “Non-toxic” each time.

One may read the CC50 as the concentration giving 50% cytotoxicity. Low readings indicate greater toxicity to the cells, high ones lower toxicity to the cells. As usually defined, the logP is a log measure of how a compound divides between an organic and an aqueous phase.
